Measured values published in ChEMBL document CHEMBL2203191, “Synthesis and biological evaluation of new fluorine substituted derivatives as angiotensin II receptor antagonists with anti-hypertension and anti-tumor effects” (Bioorg Med Chem, 2012).
Calls of active or inactive are those of the source. The rule behind the calls is not given here.

Tests used:
Rattus norvegicus [1] = assay: Antihypertensive activity in SHR rat assessed as decrease in mean arterial pressure at 5 mg/kg, po after 3 hrs; format: functional, Artery
In short: (§1)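 SHR (250-300 g) or renal hypertensive rats (SD rats, 250-350 g, left renal artery fully ligated under sodium pentobarbital 40 mg/kg; SBP above 160 mmHg selected), 10 per group. Dosed orally at 5 or 10 mg/kg as a suspension in 0.5% sodium carboxymethyl cellulose; vehicle-only negative control. Rats under pentobarbital (40 mg/kg ip) with right carotid cannulated to a pressure transducer; MAP recorded continuously for over 10 h and again at 24 h.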

Rattus norvegicus [2] = assay: Antihypertensive activity in Sprague-Dawley rat renal hypertensive model assessed as decrease in mean arterial pressure at 10 mg/kg, po; format: functional, organism-based; set-up: dose 10 mg/kg; conditions: Artery; in short: as §1
Rattus norvegicus [3] = assay: Cardiotoxicity in SHR rat assessed as effect on heart rate at 10 mg/kg, po; format: toxicity, organism-based; set-up: dose 10 mg/kg, route oral; conditions: in vivo
In short: (§2)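 Heart rate taken in SHR (250-300 g, 10 per group) given 5 or 10 mg/kg orally as a suspension in 0.5% sodium carboxymethyl cellulose, alongside a vehicle control. Monitored under sodium pentobarbital anesthesia (40 mg/kg ip) through a carotid arterial catheter and pressure transducer, continuously for over 10 h and again at 24 h.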

Rattus norvegicus [4] = assay: Cardiotoxicity in SHR rat assessed as effect on heart rate at 5 mg/kg, po; format: toxicity, organism-based; set-up: dose 5 mg/kg, route oral; conditions: in vivo; in short: as §2
Rattus norvegicus [5] = assay: Antihypertensive activity in SHR rat assessed as decrease in mean arterial pressure at 5 to 10 mg/kg, po measured for 8 hrs after dosing; format: functional, organism-based; conditions: Artery; in short: as §1
Rattus norvegicus [6] = organism: Rattus norvegicus; assay: (§3) Displacement of [125I]Angiotensin-2 from angiotensin AT1 receptor in Sprague-Dawley rat VSMC after 60 mins by gamma counting
In short: (§4)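 VSMCs from SD rat thoracic aorta, grown as explants in DMEM with 15% FBS; passages 3–7 used. Cells incubated with 0.1 nM [125I]Ang II and compound (1 × 10^-6 to 1 × 10^-12 M final) for 60 min at 37 °C. Nonspecific binding set with 1 µM Ang II. After PBS washes, cells lysed in 0.1 M NaOH and counted by gamma counter. IC50 obtained by regression of displacement curves; Ki = IC50/(1+[L]/Kd).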

[7] = as §3; in short: as §4
Rattus norvegicus [8] = assay: Antihypertensive activity in SHR rat assessed as decrease in mean arterial pressure at 10 mg/kg, po after 3 hrs; format: functional, Artery; in short: as §1
Rattus norvegicus [9] = assay: Antihypertensive activity in SHR rat assessed as mean arterial pressure at 5 to 10 mg/kg, po; format: functional, organism-based; conditions: Artery; in short: as §1
Rattus norvegicus [10] = assay: Antihypertensive activity in SHR rat assessed as decrease in mean arterial pressure at 10 mg/kg, po measured for 9 hrs after dosing; format: functional, organism-based; set-up: dose 10 mg/kg; conditions: Artery; in short: as §1
Rattus norvegicus [11] = assay: Antihypertensive activity in SHR rat assessed as decrease in mean arterial pressure at 10 mg/kg, po; format: functional, Artery; in short: as §1
LNCaP [12] = assay: Antiproliferative activity against human LNCAP cells assessed as reduction in Ang-2-induced increase in cell viability at 10 uM after 24 to 96 hrs by MTT assay; format: functional, cell-based
In short: (§5)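 LNCaP cells (1 × 10^5 per well) grown overnight at 37 °C, 5% CO2, then exposed to compound at 10 µM, with or without Ang II (1 × 10^-7 M). Control got medium with 0.05% v/v DMSO. MTT (5 mg/mL stock) added after 24, 48, 72 or 96 h and incubated 4 h at 37 °C; formazan dissolved in DMSO and read at 570 nm.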

LNCaP [13] = assay: Antitumor activity against human LNCAP cells xenografted in athymic nude mouse assessed as relative tumor volume at 5 mg/kg/day dosed on day 8 measured at 4 weeks post implantation by caliper measurement (reference value: 28.34 +/-2.05); format: functional
Rattus norvegicus [14] = assay: Antihypertensive activity in SHR rat assessed as decrease in mean arterial pressure at 10 mg/kg, po measured for 7 hrs after dosing; format: functional, organism-based; set-up: dose 10 mg/kg; conditions: Artery; in short: as §1
LNCaP [15] = assay: Antitumor activity against human LNCAP cells xenografted in athymic nude mouse assessed as relative tumor volume at 10 mg/kg/day dosed on day 8 measured at 4 weeks post implantation by caliper measurement (reference value: 28.34 +/-2.05); format: functional
Rattus norvegicus [16] = assay: Antihypertensive activity in SHR rat assessed as decrease in mean arterial pressure at 5 mg/kg, po; format: functional, Artery; in short: as §1
LNCaP [17] = assay: Cytotoxicity against human LNCAP cells assessed as cell viability at 10 uM after 24 to 96 hrs by MTT assay; format: cell-based; in short: as §5
Rattus norvegicus [18] = assay: Antihypertensive activity in SHR rat assessed as decrease in mean arterial pressure at 5 to 10 mg/kg, po after 3 to 5 hrs; format: functional, organism-based; conditions: Artery; in short: as §1
Rattus norvegicus [19] = assay: Antihypertensive activity in SHR rat assessed as decrease in mean arterial pressure at 10 mg/kg, po after 24 hrs; format: functional, organism-based; set-up: dose 10 mg/kg; conditions: Artery; in short: as §1
Rattus norvegicus [20] = assay: Antihypertensive activity in Sprague-Dawley rat renal hypertensive model assessed as decrease in mean arterial pressure at 5 mg/kg, po; format: functional, organism-based; set-up: dose 5 mg/kg; conditions: Artery; in short: as §1

SMILES	inhibition (Rattus norvegicus [6])	IC50 [7] [nM]	Ki [7] [nM]	Activity (Rattus norvegicus [2])	Activity (Rattus norvegicus [3])	Activity (Rattus norvegicus [4])	Activity (Rattus norvegicus [9])	Activity (Rattus norvegicus [11]) [mmHg]	further results
CCCCc1nc(Cl)c(C(=O)O)n1Cc1ccc(-c2cc(F)ccc2C(=O)O)cc1	Dose-dependent effect	13.6	9.17	Active	Non-toxic	Non-toxic	–	–	Activity (Rattus norvegicus [1]): 23 mmHg; Activity (Rattus norvegicus [5]): Active; Activity (Rattus norvegicus [8]): 32 mmHg
CCCCc1nc(Cl)c(C(=O)O)n1Cc1ccc(-c2cc(F)c(F)cc2C(=O)O)cc1	Dose-dependent effect	13.5	9.11	–	Non-toxic	Non-toxic	inactive	–	–
CCCCc1nc(Cl)c(CO)n1Cc1ccc(-c2ccccc2-c2nnn[nH]2)cc1 [LOSARTAN]	Dose-dependent effect	1.64	1.41	Active	–	–	–	27	Activity (LNCaP [12]): Active; Ratio (LNCaP [13]): 21.44; Activity (Rattus norvegicus [14]): Active; Ratio (LNCaP [15]): 15.75
CCCCC1=NC2(CCCC2)C(=O)N1Cc1ccc(-c2ccccc2-c2nnn[nH]2)cc1 [IRBESARTAN]	Dose-dependent effect	3.11	2.75	–	–	–	–	–	–
CCCCc1nc(Cl)c(CO)n1Cc1ccc(-c2ccc(F)cc2C(=O)O)cc1	Dose-dependent effect	4.11	3.78	Active	Non-toxic	Non-toxic	–	25	Activity (Rattus norvegicus [16]): 18 mmHg; Activity (Rattus norvegicus [5]): Active
CCCCc1nc(Cl)c(CO)n1Cc1ccc(-c2ccccc2-c2nn[nH]n2)cc1 [LOSARTAN]	–	–	–	–	Non-toxic	–	–	–	Activity (LNCaP [17]): Non-toxic
CCCCC1=NC2(CCCC2)C(=O)N1Cc1ccc(-c2ccc(F)cc2C(=O)O)cc1	Dose-dependent effect	9.98	6.75	–	Non-toxic	Non-toxic	inactive	–	–

Now from value to molecule, other results behind:

inhibition (Rattus norvegicus [6])	IC50 [7] [nM]	Ki [7] [nM]	SMILES	Activity (Rattus norvegicus [2])	Activity (Rattus norvegicus [3])	Activity (Rattus norvegicus [4])	Activity (Rattus norvegicus [9])	Activity (Rattus norvegicus [11]) [mmHg]	further results
Dose-dependent effect	2.64	2.08	CCCCC(=O)N(Cc1ccc(-c2ccccc2-c2nnn[nH]2)cc1)[C@H](C(=O)O)C(C)C [VALSARTAN]	Active	Non-toxic	–	–	28	Activity (Rattus norvegicus [10]): Active
Dose-dependent effect	0.584	0.42	CCCC(=O)N(Cc1ccc(-c2ccc(F)cc2C(=O)O)cc1)[C@H](C(=O)O)C(C)C	Active	Non-toxic	Non-toxic	–	42	Activity (Rattus norvegicus [18]): Active; Activity (Rattus norvegicus [19]): Active; Activity (Rattus norvegicus [20]): Active; Activity (LNCaP [12]): Active; Ratio (LNCaP [13]): 17.44; Activity (Rattus norvegicus [16]): 27 mmHg; Activity (LNCaP [17]): Non-toxic; Ratio (LNCaP [15]): 12.39
Dose-dependent effect	26.1	17.6	CCCCc1nc(Cl)c(C(=O)O)n1Cc1ccc(-c2ccc(F)cc2C(=O)O)cc1	–	Non-toxic	Non-toxic	inactive	–	–
